Source: PubChem
TDP2 absorb: human TDP2 enzyme inhibitors, primary screen, biochemical, epi absorbance, recombinant enzyme. 370,000 compounds, 0.34% hits. inhibition, % at 12.8 µM. T5PNP hydrolysis, p-nitrophenol absorbance 415 nm. Tyrosyl-DNA phosphodiesterase 2 (Homo sapiens), O95551;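 active = inhibition above the mean of all tested compounds plus 3 SD, set per campaign, cut at about 25% in these data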
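System: recombinant human TDP2 / Amount: 120 nM TDP2 per well / Also added: 5 mM T5PNP chromogenic substrate / Doses: 12.8 µM single point, 1% DMSO / Incubation: 2 h at 37 °C / Detection: p-Nitrophenol epi absorbance / Evaluation: % inhibition relative to enzyme-containing and enzyme-free wells / Repeats: singlicate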
PRMT1 inh: PRMT1 methyltransferase inhibitors, primary screen, biochemical, fluorescence polarization. Protein arginine N-methyltransferase 1 (Homo sapiens), Q99873. recombinant PRMT1, activity-based probe fluorescence polarization. inhibition, % at 2.79 µM. 370,000 compounds, 1.3% hits. AID 652257, 2013;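 active = inhibition above about 21% made by adding two undisclosed values, limit read from the data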
GSTO1 counter: inhibitors of recombinant GSTO1, primary screen, counter-screen for RBBP9 inhibitor project, biochemical, fluorescence polarization; Glutathione S-transferase omega-1 (Homo sapiens), P78417; activity-based probe fluorescence polarization; inhibition, % at 5.96 µM; 300,000 compounds, 1.1% hits;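 active = inhibition above the campaign mean inhibition plus 3 SD, cut at about 35% in these data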
Apaf-1 inh: inhibitors of human Apaf-1 apoptosome, primary screen, biochemical, DEVD-Rh110 fluorescence, uHTS; 330,000 compounds, 0.71% hits; reconstituted apoptosome caspase-3 activity; Apoptotic protease-activating factor 1 (Homo sapiens), O14727; inhibition, % at 20 µM; AID 489030, 2010; active = inhibition of at least 40% at 20 µM
Target sequence (O14727 whole entry, looked up): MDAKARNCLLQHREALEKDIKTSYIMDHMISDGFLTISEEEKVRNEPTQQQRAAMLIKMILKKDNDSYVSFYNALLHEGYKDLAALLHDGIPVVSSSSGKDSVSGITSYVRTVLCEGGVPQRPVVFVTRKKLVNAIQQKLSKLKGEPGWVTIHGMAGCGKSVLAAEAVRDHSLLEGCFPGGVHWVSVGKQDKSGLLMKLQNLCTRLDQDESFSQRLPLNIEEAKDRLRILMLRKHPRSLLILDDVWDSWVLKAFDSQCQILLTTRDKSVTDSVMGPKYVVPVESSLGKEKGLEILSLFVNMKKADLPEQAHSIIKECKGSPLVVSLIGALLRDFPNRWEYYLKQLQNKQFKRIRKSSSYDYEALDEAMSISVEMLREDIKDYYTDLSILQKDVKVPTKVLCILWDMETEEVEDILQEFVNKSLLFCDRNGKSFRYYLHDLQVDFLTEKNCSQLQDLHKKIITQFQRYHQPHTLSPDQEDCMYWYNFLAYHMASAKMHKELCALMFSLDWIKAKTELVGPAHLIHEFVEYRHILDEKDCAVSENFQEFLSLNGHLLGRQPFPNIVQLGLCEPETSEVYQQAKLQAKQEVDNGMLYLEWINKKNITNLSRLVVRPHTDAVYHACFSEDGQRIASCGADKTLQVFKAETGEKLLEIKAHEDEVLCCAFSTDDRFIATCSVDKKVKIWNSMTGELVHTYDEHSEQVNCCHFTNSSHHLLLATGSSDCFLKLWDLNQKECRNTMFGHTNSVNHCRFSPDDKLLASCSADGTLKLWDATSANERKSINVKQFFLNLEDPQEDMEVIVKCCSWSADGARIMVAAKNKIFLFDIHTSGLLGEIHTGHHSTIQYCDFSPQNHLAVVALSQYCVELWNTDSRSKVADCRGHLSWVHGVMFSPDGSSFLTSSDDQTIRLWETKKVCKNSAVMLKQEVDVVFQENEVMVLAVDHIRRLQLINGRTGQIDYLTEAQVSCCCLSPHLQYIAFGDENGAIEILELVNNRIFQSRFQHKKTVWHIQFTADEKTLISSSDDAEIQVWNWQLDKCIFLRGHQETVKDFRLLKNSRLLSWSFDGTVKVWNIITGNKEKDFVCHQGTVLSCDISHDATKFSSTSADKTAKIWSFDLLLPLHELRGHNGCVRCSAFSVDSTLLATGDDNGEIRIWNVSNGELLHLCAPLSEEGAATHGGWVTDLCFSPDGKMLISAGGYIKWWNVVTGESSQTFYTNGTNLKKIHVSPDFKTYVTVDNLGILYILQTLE
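Material: biochemical Apaf-1 apoptosome reconstitution. Medium: Hepes buffer, pH 7.5. Also added: cytochrome c activation, bis-DEVD rhodamine 110 substrate. Timing: 30 min compound preincubation, 50 min activation, room temperature. Measured by: rhodamine 110 fluorescence at Ex 480/Em 540 nm.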
PAD4 FP inh: human PAD4 inhibitors, primary screen, biochemical, fluorescence polarization, 1536-well format; AID 485272, 2010; 330,000 compounds, 0.41% hits; Protein-arginine deiminase type-4 (Homo sapiens), Q9UM07; inhibition, % at 6.36 µM; recombinant PAD4, RCA probe fluorescence polarization;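 active = percent inhibition above a cutoff equal to the mean of all tested compounds plus 3 SD, cut at about 15% in these data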
TDP2 inh conf: human TDP2 enzyme inhibitors, retest, confirmation, biochemical, epi absorbance, recombinant enzyme. 1,100 compounds, 22% hits. absorbance read-out. inhibition, % at 12.8 µM. shares compounds with TDP2 absorb; in the data active = inhibition above about 25%
Numbers stand for hits; 0 = inactive; - = no result shown. Compounds with a hit are over-represented: about 2.6% of the library has one in this group of screens.

SMILES	TDP2 absorb	PRMT1 inh	GSTO1 counter	Apaf-1 inh	PAD4 FP inh	TDP2 inh conf
COc1cccc(N2CCN(Cc3cccnc3)CC2)c1	31	0	0	0	0	0
CC(C)C1Cc2[nH]c(=O)c(C(=O)O)cc2CO1 (centres undefined)	29.3	0	0	0	0	0
Cc1c(O)ccc2c(CC(=O)N[C@@H](Cc3ccc(O)cc3)C(=O)O)cc(=O)oc12	31.2	0	-	0	-	0
CCN1CCN(CC#CCOc2ccccc2OC)CC1	29.0	0	0	0	0	0
O=C(O)CN1C(=O)CSC1=S	26.9	0	-	0	-	0
COc1cc(NCCCNC(C)C)c2nccc(C)c2c1	27.7	0	-	-	-	27.6
CC(C)CN1C(=O)C[C@]2(C(=O)N(C)c3ccc(NS(=O)(=O)c4ccc(F)cc4)cc32)C1c1ccccc1 (some centres undefined)	0	0	-	-	-	-
CN(C)c1oc(-c2ccco2)nc1C#N	0	0	0	0	0	-
CC(=O)N1c2ccc(S(=O)(=O)NCC3CCC(C(=O)N4CCC(C)CC4)CC3)cc2CC1C (centres undefined)	28	0	0	0	0	0
COc1cccc(C(C(=O)NC(C)(C)C)N(Cc2ccc(C)cc2)C(=O)CCC(=O)Nc2cc(C)on2)c1OC (centres undefined)	31.2	0	0	0	0	0
O=C(COc1ccccc1F)Nc1ccc2[nH]c(=O)[nH]c2c1	28	0	0	0	0	0
Cc1[nH][nH]c(=O)c1C(c1ccc([N+](=O)[O-])cc1)c1c(C)[nH][nH]c1=O	30.6	0	0	0	0	0
CCOc1ccccc1NC(=O)C(NCCN(C)C)c1ccccc1 (centres undefined)	27	0	0	0	0	0
C#CCOCCOCCOCCNc1nc(N2CCOCC2)nc(N2CCN(C(=O)[C@H]([C@@H](C)CC)n3cc(CCCN=C(N)N)nn3)CC2)n1	0	0	0	0	0	-
Cc1cc(C)c(S(=O)(=O)Nc2ccc(-c3cn4ccccc4n3)cc2)c(C)c1	0	0	0	0	0	-
COc1ccc(OC)c(N2C(=NC(=O)C3CCCCC3)SC3CS(=O)(=O)CC32)c1 (centres undefined)	0	0	0	0	0	-
COc1ccc(OC)c(C(=O)COC(=O)c2ccc(C)o2)c1	28.8	0	0	0	0	0
COc1ccc(Cc2nc3ccc(C(=O)N4CCCCC4CCO)cc3o2)cc1 (centres undefined)	24.8	0	0	0	0	0
CC(C)(C)OC(=O)NCc1ccc(CNC(=O)c2nc[nH]c2C(=O)N2CCN(c3ccccc3)CC2)cc1	0	0	-	0	0	-
Cc1ccccc1NC(=O)c1ccccc1NC(=O)c1cccs1	27	0	0	0	0	0
COc1ccc(S(=O)(=O)N2CCCc3nc(C)c(C)cc32)cc1	0	0	-	-	-	-
COC(=O)[C@]12C[C@H](CC(=O)NCCc3ccccc3OC)C(=O)N(Cc3ccc4c(c3)OCO4)C1=C[C@H](C(C)C)O[C@@H]2C1CC1	0	0	-	-	-	-
COCCCN1C(=O)[C@H](CC(=O)NCc2cccs2)[C@]2(C(=O)OC)CCCCC=C12	0	0	-	-	-	-
N#Cc1ccc(/C=C2\CC3(OC(=O)C4CCCC4)CCCN2C3)cc1 (centres undefined)	0	0	-	-	-	-
COc1ccc(CN2CCCC(C(=O)N3CCCC3)C2)c(OC)c1 (centres undefined)	30.5	0	0	0	0	0
CCOC(=O)C(=O)N1CCC(C(=O)NC2CCCc3ccccc32)CC1 (centres undefined)	0	0	-	-	-	-
COC(=O)C1=CN(Cc2ccccc2)C=C(C(=O)OC)C1c1ccc(OC)c(OC)c1	25.9	0	0	0	0	0
CC(C)[C@H](NC(=O)c1ccccc1)C(=O)N1CCC[C@H]1C(=O)NCc1ccccc1	0	0	-	-	-	-
